# Compound activity from PubChem BioAssay.
# Sampled rows, rich in hits. Any-hit rate of the full collection: about 3.2%.
# OX1R antag-1 = OX1R (HCRTR1) antagonists, primary screen, fluorescence, CHO/OX1R cells, Fluo-8 calcium, orexin A | Fluo-8 calcium fluorescence | AID 434989, 2010 | 330,000 tested, 0.43% active | inhibition, % at 5 µM | Orexin/Hypocretin receptor type 1 (Homo sapiens), O43613;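 active = inhibition above its plate's threshold, mean inhibition of all tested compounds on the plate plus 3 SD, cut at about 37% in these data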
# OX1R antag-2 = antagonists of human orexin 1 receptor (OX1R) | Orexin/Hypocretin receptor type 1 (Homo sapiens), O43613 | 330,000 tested, 1.8% active | inhibition, % at 6.6 µM | OX1R-expressing cells, FRET antagonist read-out; in the data active = inhibition mostly above about 38%, no sharp cut-off; inactive = mostly below about 40%
# TRPML3 ag = human TRPML3 channel agonists, primary screen, cell-based, HEK293 TRPML3-YFP, Fluo-8 calcium fluorescence, 3 µM. AID 1448, 2008. Mucolipin-3 (Homo sapiens), Q8TDD5. activation, % at 3 µM. 100% = the carbachol control signal. 220,000 tested, 0.29% active;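 active = activation above its plate's cutoff, the mean activation of the plate's test wells plus 3 SD, cut at about 12% in these data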
# Target sequence (Q8TDD5 whole entry, looked up): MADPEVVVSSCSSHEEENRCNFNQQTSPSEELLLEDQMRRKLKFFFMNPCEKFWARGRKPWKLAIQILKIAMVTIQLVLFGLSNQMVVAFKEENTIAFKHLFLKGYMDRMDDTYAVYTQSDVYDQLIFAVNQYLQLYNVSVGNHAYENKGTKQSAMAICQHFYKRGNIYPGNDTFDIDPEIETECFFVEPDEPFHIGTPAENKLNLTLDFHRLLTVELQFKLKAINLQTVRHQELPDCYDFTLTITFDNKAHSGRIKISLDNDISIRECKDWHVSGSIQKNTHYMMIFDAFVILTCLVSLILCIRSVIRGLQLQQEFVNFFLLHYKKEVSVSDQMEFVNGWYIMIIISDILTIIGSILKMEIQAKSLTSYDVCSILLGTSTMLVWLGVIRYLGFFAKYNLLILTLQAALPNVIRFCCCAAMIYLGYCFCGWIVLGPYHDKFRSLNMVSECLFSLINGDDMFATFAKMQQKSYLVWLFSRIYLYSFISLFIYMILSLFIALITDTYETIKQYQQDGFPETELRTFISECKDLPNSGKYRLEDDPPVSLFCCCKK
#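 Material: HEK293 cells stably carrying human TRPML3-YFP; compound dosing: single dose, 3 µM final nominal compound, 0.3% DMSO final; incubation: 1-h 37 °C dye load, 5-s basal, 120-s post-compound reads; technique: Fluo-8 intracellular calcium fluorescence, excitation 470-495 nm, emission 515-575 nm; read-out basis: percent activation from peak-to-basal fluorescence ratio, scaled between DMSO and carbachol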
# zfTRPN1 agonist = zebrafish TRPN1 channel agonists, primary screen, cell-based, HEK293, calcium fluorescence; HEK293 zebrafish TRPN1-YFP, Fluo-8 calcium fluorescence; 100% = response to 87 µM carbachol; AID 1424, 2008; transient receptor potential cation channel N1 (TRPN1/NompC), Danio rerio; 220,000 tested, 0.18% active; activation, % at 3 µM;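 active = activation above its plate's cutoff, the mean activation of test wells on that plate plus 3 SD, cut at about 19% in these data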
#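 Assay system: Zebrafish TRPN1-YFP in HEK293 cells | Incubation: Dye loading 1 h at 37 °C, then 30 min room temperature | Measured by: Kinetic Fluo-8 fluorescence, ex 470-495, em 515-575 nm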
# CHO parental Ca = ATP-evoked calcium signal inhibitors, parental CHO, primary screen, counter-screen for OX1R antagonist project, cell-based, fluorescence, Fluo-8 calcium dye. parental CHO-K1, ATP-induced calcium, Fluo-8 fluorescence. inhibition, % at 5.6 µM. 330,000 tested, 0.63% active;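 active = inhibition above that plate's mean sample inhibition plus 3 SD, cut at about 26% in these data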
#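 Material: parental CHO cells / Compound: single nominal dose of 5.6 µM per compound / Signal: Fluo-8 fluorescence / Replicates: singlicate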
# GPR7 antag = GPR7 receptor antagonists, primary screen, cell-based, fluorescence, single concentration. 290,000 tested, 1.1% active. GPR7-expressing cells, fluorescence antagonist assay. Neuropeptides B/W receptor type 1 (Homo sapiens), P48145. inhibition, % at 4.4 µM; in the data active = inhibition above about 16%, passing the limit was not always enough;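 note: cells stimulated with the agonist NPW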
# A number is an active result; i = inactive; nt = no result given.
SMILES,OX1R antag-1,OX1R antag-2,TRPML3 ag,zfTRPN1 agonist,CHO parental Ca,GPR7 antag
CCOc1ccc2nc(N(CCN(C)C)C(=O)c3cc4ccccc4cc3OC)sc2c1,i,i,nt,nt,i,i
CNC(=S)N(CCCO)Cc1cc2cc3c(cc2[nH]c1=O)OCO3,i,i,nt,nt,i,i
O=C(Nc1nc2cc3c(cc2s1)OCCO3)c1cccs1,i,66,i,i,i,i
CCOC(CNC(=O)c1cccc([N+](=O)[O-])c1)OCC,i,i,i,i,i,i
COc1ccc(Cc2n[nH]c(=S)n2N)cc1OC,i,i,i,i,i,i
Cc1ccc2nc3c(cc(C(=O)NCCN4CCOCC4)c(=N)n3CCCN3CCOCC3)c(=O)n2c1,i,71,nt,nt,i,i
CC1CCC2(CC1)NC(=O)N(CC(=O)c1ccc(CNC(=O)C(C)(C)C)s1)C2=O (centres undefined),i,34.6,nt,nt,i,nt
CCOc1ccc(N(CC(=O)Nc2c(C)n(C)n(-c3ccccc3)c2=O)S(=O)(=O)c2ccc(F)cc2)cc1,nt,nt,nt,nt,nt,i
C/C(=N\Nc1cccc([N+](=O)[O-])c1)c1cc(F)ccc1O,i,68,i,i,i,i
CC1Cc2ccccc2N1C(=O)c1ccc(N2CCCCC2)c([N+](=O)[O-])c1 (centres undefined),i,50,i,i,i,i
Cc1c(NC(=O)c2ccccc2N(C)S(=O)(=O)c2ccccc2)c(=O)n(-c2ccccc2)n1C,i,41,i,i,i,i
COC(=O)c1cccc(NC(=O)Nc2ccc(Cl)c(Cl)c2)c1,67,69,i,20,i,i
CCOC(=O)c1nn(-c2cccc(OC)c2)c2nc(Nc3ccccc3)cc(=O)n12,i,i,i,i,94,i
CC(C)(C)C(=O)OCCNc1nc(-c2ccccc2)nc2ccccc12,i,71.8,i,i,i,i
CC1CCC/C(=N\NC(=S)NCc2ccccc2)C1 (centres undefined),i,i,i,i,i,i
CCOC(=O)/C(=C\c1ccc([N+](=O)[O-])o1)NC(=O)c1ccccc1,i,43,i,i,i,i
OCCNc1nc(-c2ccccc2)nc2c1oc1ccccc12,i,40,i,i,i,i
COc1ccc(S(=O)(=O)Nc2ccccc2C(=O)Nc2nc(-c3ccc(F)cc3)cs2)cc1OC,i,67,i,i,i,i
Nc1ccc2nc3c(=O)n(CCc4ccccc4)c(=O)[nH]c3nc2c1,41.5,i,22.8,90.8,35.5,i
COc1cc(NC(=O)c2ccccc2-c2ccccc2)cc(OC)c1,i,57,i,i,i,i
Cc1cc(C)n2nc(C(=O)Nc3ccc(S(=O)(=O)N(C)C)cc3)nc2n1,i,i,i,i,i,i
CC(C)(C)c1ccc(COC(=O)Nc2ccc(F)cc2)cc1,i,i,i,i,i,i
COc1ccc(S(=O)(=O)Oc2c(OC)cc(C(=S)N3CCOCC3)cc2OC)cc1,i,i,nt,nt,i,i
CC1(c2ccc(Cl)cc2)NC(=O)N(CC(=O)N2CCN(S(=O)(=O)c3ccccc3)CC2)C1=O (centres undefined),i,i,nt,nt,i,nt
CC1N(C)c2cccc3cccc(c23)N1C,i,70,i,i,i,i
SMILES,OX1R antag-1,OX1R antag-2,TRPML3 ag,zfTRPN1 agonist,CHO parental Ca,GPR7 antag
COc1cc(OC)cc(-c2c(-c3cccs3)c3cc(-c4ccc(C(N)=O)cc4)ccc3n2C)c1,i,i,nt,nt,i,nt
COC(=O)c1cc(NC(=O)C2COc3ccccc3O2)ccc1Cl (centres undefined),i,i,i,i,i,i
COCCNC(=O)COC(=O)c1cccnc1SC,i,i,i,i,i,i
O=[N+]([O-])c1cc(Cl)cc(C2=NCCN2)c1,i,60.9,i,i,i,i
COc1ncnc2c1NC1=C(S2)C(=NCCC(=O)O)CC(C)(C)C1,i,71,i,i,i,i
Cc1cc(S(=O)(=O)Nc2ccc3cn[nH]c3c2)c(C)cc1Cl,i,i,nt,nt,40,i
